Reference: ChEMBL document CHEMBL3272057, “Synthesis and structure-toxicity relationships of three new stable analogues of acetyl-seco-hemicholinium-3” (J Med Chem, 1976)
Active and inactive are the calls of the source. No cut-off for these calls is given here.

What was measured:
[1] = Chemical stability of the compound in deuterium oxide solutions at slightly acidic condition up to 48 hrs by NMR analysis; type: physicochemical
[2] = Chemical stability of the compound in deuterium oxide solutions at pH 7.4 up to 48 hrs by NMR analysis; type: physicochemical; settings: buffer, pH 7.4, 48 h
[3] = test system: Mus musculus; assay: Toxicity in ip dosed Charles River CD-1 albino mouse assessed as increase of peristalsis of small intestine; type: organism-based; settings: in vivo
[4] = Toxicity in ip dosed Charles River CD-1 albino mouse assessed as mortality at >LD95 in presence of neostigmine; type: organism-based; settings: CD-1, mouse, in vivo, read-out: Activity
Method in brief: (§1)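 CD-1 male mice. Choline (20 mg/kg) or neostigmine (0.2 mg/kg) was given ip 1 min before an ip >LD95 dose of compound in saline. Read-out was % mortality.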

[5] = Chemical stability of the compound in water at slightly acidic condition up to 48 hrs by NMR analysis; type: physicochemical; settings: buffer
[6] = Ratio of hemicholinium-3 LD50 to compound LD50 for toxicity in ip dosed Charles River CD-1 albino mouse measured within 5 mins; type: organism-based; settings: CD-1, mouse, in vivo
[7] = test system: Mus musculus; assay: Toxicity in ip dosed Charles River CD-1 albino mouse assessed as reduction of cardiac contraction; type: organism-based, Heart; settings: in vivo
[8] = (§2) Toxicity in ip dosed Charles River CD-1 albino mouse measured within 5 mins; type: organism-based; settings: CD-1, mouse, in vivo
[9] = test system: Mus musculus; assay: as §2; type: organism-based; settings: mouse, in vivo, 5 min
[10] = biological target: T1, Acetylcholinesterase (Bos taurus) (UniProt P23795); assay: Binding affinity to bovine erythrocyte acetylcholinesterase in water at pH 7.4 at 100 x 10^-5 M up to 6 hrs by UV-spectra analysis
T1 sequence (whole entry): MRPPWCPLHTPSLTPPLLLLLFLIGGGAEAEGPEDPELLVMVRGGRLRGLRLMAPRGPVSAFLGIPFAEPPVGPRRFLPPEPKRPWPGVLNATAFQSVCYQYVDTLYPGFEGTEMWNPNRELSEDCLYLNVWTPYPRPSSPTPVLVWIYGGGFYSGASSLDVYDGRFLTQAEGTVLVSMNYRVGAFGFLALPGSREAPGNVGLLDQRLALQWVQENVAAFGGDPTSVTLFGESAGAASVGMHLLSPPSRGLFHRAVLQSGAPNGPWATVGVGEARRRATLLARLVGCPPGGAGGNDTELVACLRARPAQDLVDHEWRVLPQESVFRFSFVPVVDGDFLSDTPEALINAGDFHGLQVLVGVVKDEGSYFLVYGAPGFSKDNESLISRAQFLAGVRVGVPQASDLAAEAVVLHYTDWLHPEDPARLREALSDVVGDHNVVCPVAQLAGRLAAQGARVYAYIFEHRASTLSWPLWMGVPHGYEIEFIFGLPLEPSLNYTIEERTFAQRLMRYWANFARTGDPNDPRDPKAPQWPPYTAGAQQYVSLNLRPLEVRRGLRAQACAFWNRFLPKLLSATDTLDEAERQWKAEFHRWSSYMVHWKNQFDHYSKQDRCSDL
Method in brief: (§3)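 Test solutions 100 × 10⁻⁵ M in pH 7.4 buffered water. UV spectrum recorded against identically buffered water reference. 0.1 ml of bovine erythrocyte acetylcholinesterase (40 μ/ml, pH 7.4 buffer) was added to 1-ml sample and reference, giving an enzyme level similar to blood. Spectrum recorded immediately, then again after incubation at 37° for 6 h. Shift in λmax was read.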

[11] = Toxicity in ip dosed Charles River CD-1 albino mouse assessed as mortality at >LD95 in presence of choline; type: organism-based; settings: CD-1, mouse, in vivo, read-out: Activity; method in brief: as §1
[12] = Chemical stability of the compound in water at pH 7.4 up to 48 hrs by NMR analysis; type: physicochemical; settings: buffer, pH 7.4, 48 h
[13] = biological target: T1, Acetylcholinesterase (Bos taurus); assay: Binding affinity to bovine erythrocyte acetylcholinesterase in water at pH 7.4 at 100 x 10^-5 M measured immediately by UV-spectra analysis; method in brief: as §3

## CC(=O)CCC[N+](C)(C)CC(=O)c1ccc(-c2ccc(C(=O)C[N+](C)(C)CCCC(C)=O)cc2)cc1.[Br-].[Br-]
[1]
  Stability: Stable
[2]
  Stability: Stable
[3]
  Activity: Toxic
[4]
  mortality: 70%
[5]
  Stability: Stable
[6]
  selectivity ratio at 5 min: 23.8
[7]
  Activity: Non-toxic
[8]
  LD50 at 5 min: 3.1 mg/kg
[9]
  LD95: 4.6 mg/kg
[10]
  Activity: inactive
[11]
  mortality: 0%
[12]
  Stability: Stable

## C[N+]1(C)CCOC(O)(c2ccc(-c3ccc(C4(O)C[N+](C)(C)CCO4)cc3)cc2)C1 (configuration not stated) [HEMICHOLINIUM-3]
[3]
  Activity: Toxic
[7]
  Activity: Non-toxic
[8]
  LD50 at 5 min: 0.13 mg/kg
[9]
  LD95: 0.2 mg/kg
[10]
  Activity: inactive

## CCCCC[N+](C)(C)CC(=O)c1ccc(-c2ccc(C(=O)C[N+](C)(C)CCCCC)cc2)cc1.[Br-].[Br-]
[1]
  Stability: Stable
[2]
  Stability: Stable
[3]
  Activity: Toxic
[4]
  mortality: 80%
[5]
  Stability: Stable
[6]
  selectivity ratio at 5 min: 43.1
[7]
  Activity: Non-toxic
[8]
  LD50 at 5 min: 5.6 mg/kg
[9]
  LD95: 5.8 mg/kg
[10]
  Activity: inactive
[11]
  mortality: 30%
[12]
  Stability: Stable

## CC(=O)OCC[N+](C)(C)CC(=O)c1ccc(-c2ccc(C(=O)C[N+](C)(C)CCOC(C)=O)cc2)cc1.[Br-].[Br-]
[3]
  Activity: Toxic
[13]
  Activity: Active
[6]
  selectivity ratio at 5 min: 1
[7]
  Activity: Non-toxic
[8]
  LD50 at 5 min: 0.125 mg/kg
[9]
  LD95: 0.4 mg/kg

## CCOCC[N+](C)(C)CC(=O)c1ccc(-c2ccc(C(=O)C[N+](C)(C)CCOCC)cc2)cc1.[Br-].[Br-]
[1]
  Stability: Stable
[2]
  Stability: Stable
[3]
  Activity: Toxic
[4]
  mortality: 80%
[5]
  Stability: Stable
[6]
  selectivity ratio at 5 min: 14.2
[7]
  Activity: Non-toxic
[8]
  LD50 at 5 min: 1.84 mg/kg
[9]
  LD95: 2.67 mg/kg
[10]
  Activity: inactive
[11]
  mortality: 0%
[12]
  Stability: Stable
